# Reference: ChEMBL document CHEMBL2417509, “Synthesis and biological evaluation of prodigiosene conjugates of porphyrin, estrone and 4-hydroxytamoxifen” (2013)
# Calls of active or inactive are those of the source. The rule behind the calls is not given here.
# What was measured:
# PC-3 = experiment: Cytotoxicity against human PC3 cells after 2 days by sulforhodamine B assay; type: functional; conditions: PC-3, 48 h
# Method in brief: (§1)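 NCI60 multi-dose screen, 59 human tumour lines available. Cells exposed to compound across a 5-log mol/L concentration range for 2 days, then fixed and stained with sulphorhodamine B, optical density read. Growth inhibition calculated against time-zero control and untreated cells. GI50 derived from the dose series, average of two replicates.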
# SN12C = experiment: Cytotoxicity against human SN12C cells after 2 days by sulforhodamine B assay; type: functional; conditions: 48 h; method in brief: as §1
# CAKI-1 = experiment: Cytotoxicity against human CAKI-1 cells after 2 days by sulforhodamine B assay; type: functional; conditions: CAKI-1, 48 h; method in brief: as §1
# SK-OV-3 = experiment: Cytotoxicity against human SKOV3 cells after 2 days by sulforhodamine B assay; type: functional; conditions: SK-OV-3, 48 h; method in brief: as §1
# OVCAR-8 = experiment: Cytotoxicity against human OVCAR8 cells after 2 days by sulforhodamine B assay; type: functional; conditions: OVCAR-8, 48 h; method in brief: as §1
# [1] = Cytotoxicity against human NCI-ADR-RES cells after 2 days by sulforhodamine B assay; type: functional; conditions: 48 h; method in brief: as §1
# OVCAR-5 = experiment: Cytotoxicity against human OVCAR5 cells after 2 days by sulforhodamine B assay; type: functional; conditions: OVCAR-5, 48 h; method in brief: as §1
# OVCAR-3 = experiment: Cytotoxicity against human OVCAR3 cells after 2 days by sulforhodamine B assay; type: functional; conditions: OVCAR-3, 48 h; method in brief: as §1
# IGROV-1 = experiment: Cytotoxicity against human IGROV1 cells after 2 days by sulforhodamine B assay; type: functional; conditions: IGROV-1, 48 h; method in brief: as §1
# UACC-62 = experiment: Cytotoxicity against human UACC62 cells after 2 days by sulforhodamine B assay; type: functional; conditions: UACC-62, 48 h
# Method in brief: (§2)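 NCI DTP NCI60 multi-dose screen (59 human tumour lines available). Cells exposed to compound over a 5-log mol/L concentration range for 2 days, then fixed and stained with sulphorhodamine B, with optical density read. Growth inhibition calculated relative to time-zero cells and untreated cells, giving GI50 (half-maximal growth inhibition concentration). Average of two replicates.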
# UACC-257 = experiment: Cytotoxicity against human UACC257 cells after 2 days by sulforhodamine B assay; type: functional; conditions: UACC-257, 48 h; method in brief: as §2
# SK-MEL-28 = experiment: Cytotoxicity against human SK-MEL-28 cells after 2 days by sulforhodamine B assay; type: functional; conditions: SK-MEL-28, 48 h; method in brief: as §1
# MDA-MB-435 = experiment: Cytotoxicity against human MDA-MB-435 cells after 2 days by sulforhodamine B assay; type: functional; conditions: MDA-MB-435, 48 h; method in brief: as §1
# SK-MEL-2 = experiment: Cytotoxicity against human SK-MEL-2 cells after 2 days by sulforhodamine B assay; type: functional; conditions: SK-MEL-2, 48 h; method in brief: as §1
# Malme-3M = experiment: Cytotoxicity against human MALME-3M cells after 2 days by sulforhodamine B assay; type: functional; conditions: 48 h; method in brief: as §1
# U-251 = experiment: Cytotoxicity against human U251 cells after 2 days by sulforhodamine B assay; type: functional; conditions: U-251, 48 h; method in brief: as §2
# SNB-75 = experiment: Cytotoxicity against human SNB75 cells after 2 days by sulforhodamine B assay; type: functional; conditions: SNB-75, 48 h; method in brief: as §2
# SF-539 = experiment: Cytotoxicity against human SF539 cells after 2 days by sulforhodamine B assay; type: functional; conditions: SF-539, 48 h; method in brief: as §1
# SF-295 = experiment: Cytotoxicity against human SF295 cells after 2 days by sulforhodamine B assay; type: functional; conditions: SF-295, 48 h; method in brief: as §1
# KM12 = experiment: Cytotoxicity against human KM12 cells after 2 days by sulforhodamine B assay; type: functional; conditions: KM12, 48 h; method in brief: as §1
# HCT-15 = experiment: Cytotoxicity against human HCT15 cells after 2 days by sulforhodamine B assay; type: functional; conditions: HCT-15, 48 h; method in brief: as §1
# HCT-116 = experiment: Cytotoxicity against human HCT116 cells after 2 days by sulforhodamine B assay; type: functional; conditions: HCT-116, 48 h; method in brief: as §1
# NCI-H460 = experiment: Cytotoxicity against human NCI-H460 cells after 2 days by sulforhodamine B assay; type: functional; conditions: NCI-H460, 48 h; method in brief: as §1
# NCI-H322M = experiment: Cytotoxicity against human NCI-H322M cells after 2 days by sulforhodamine B assay; type: functional; conditions: 48 h; method in brief: as §1
# NCI-H226 = experiment: Cytotoxicity against human NCI-H226 cells after 2 days by sulforhodamine B assay; type: functional; conditions: NCI-H226, 48 h; method in brief: as §1
# HOP-62 = experiment: Cytotoxicity against human HOP62 cells after 2 days by sulforhodamine B assay; type: functional; conditions: HOP-62, 48 h; method in brief: as §1
# MCF7 = experiment: Cytotoxicity against human ER positive MCF7 cells assessed as cell viability at 1 uM after 72 hrs by MTT assay; type: functional, cell-based
# Method in brief: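 Lines kept in DMEM with 10% fetal bovine serum and 1% penicillin/streptomycin at 37 °C, 5% CO2. Compound applied at 1 µM for 72 h, then standard MTT reduction read-out. Viability given as mean percentage of formazan formed by treated cells relative to mock-treated cells (0.1% DMSO). Run in quadruplicate, standard error, Student's t-test.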
# T47D = experiment: Cytotoxicity against human T47D cells after 2 days by sulforhodamine B assay; type: functional; conditions: 48 h; method in brief: as §2
# DU-145 = experiment: Cytotoxicity against human DU145 cells after 2 days by sulforhodamine B assay; type: functional; conditions: DU-145, 48 h; method in brief: as §1
# UO-31 = experiment: Cytotoxicity against human UO31 cells after 2 days by sulforhodamine B assay; type: functional; conditions: UO-31, 48 h; method in brief: as §2
# [2] = read-out: LC50 (the source's name)
structure (smiles),measurement,setting,value
CC/C(=C(/c1ccc(OCCN(C)C)cc1)c1ccc(OC(=O)CCCCCCCCC(=O)C2=C(C)/C(=C/c3[nH]c(-c4ccc[nH]4)cc3OC)N=C2C)cc1)c1ccccc1,GI50,PC-3,5.89 µM
same,LC50 (concentration killing 50% of cells),PC-3,> 100 µM
same,TGI,PC-3,> 100 µM
same,GI50,SN12C,7.59 µM
same,TGI,SN12C,> 100 µM
same,CC50,SN12C; [2],> 100 µM
same,GI50,CAKI-1,6.92 µM
same,LC50 (concentration killing 50% of the cells present at time zero),CAKI-1,> 100 µM
same,TGI,CAKI-1,> 100 µM
same,GI50,SK-OV-3,> 100 µM
same,LC50 (concentration killing 50% of starting cells),SK-OV-3,> 100 µM
same,TGI,SK-OV-3,> 100 µM
same,GI50,OVCAR-8,9.12 µM
same,LC50,OVCAR-8,> 100 µM
same,TGI,OVCAR-8,> 100 µM
same,GI50,[1],31.6 µM
same,TGI,[1],> 100 µM
same,CC50,[1]; [2],> 100 µM
same,GI50,OVCAR-5,> 100 µM
same,LC50,OVCAR-5,> 100 µM
same,TGI,OVCAR-5,> 100 µM
same,GI50,OVCAR-3,11 µM
same,LC50,OVCAR-3,> 100 µM
same,TGI,OVCAR-3,> 100 µM
same,GI50,IGROV-1,22.9 µM
same,LC50,IGROV-1,> 100 µM
same,TGI,IGROV-1,> 100 µM
same,GI50,UACC-62,3.39 µM
same,TGI,UACC-62,18.2 µM
same,CC50,UACC-62; [2],> 100 µM
same,GI50,UACC-257,63.1 µM
same,TGI,UACC-257,> 100 µM
same,CC50,UACC-257; [2],> 100 µM
same,GI50,SK-MEL-28,43.6 µM
same,LC50,SK-MEL-28,> 100 µM
same,TGI,SK-MEL-28,> 100 µM
same,GI50,MDA-MB-435,4.57 µM
same,TGI,MDA-MB-435,> 100 µM
same,CC50,MDA-MB-435; [2],> 100 µM
same,GI50,SK-MEL-2,30.9 µM
same,LC50,SK-MEL-2,> 100 µM
same,TGI,SK-MEL-2,> 100 µM
same,GI50,Malme-3M,40.7 µM
same,LC50,Malme-3M,> 100 µM
same,TGI,Malme-3M,> 100 µM
same,GI50,U-251,6.61 µM
same,LC50,U-251,> 100 µM
same,TGI,U-251,> 100 µM
same,GI50,SNB-75,4.17 µM
same,LC50 (concentration killing 50% of starting cells),SNB-75,> 100 µM
same,TGI,SNB-75,> 100 µM
same,GI50,SF-539,12 µM
same,LC50,SF-539,> 100 µM
same,TGI,SF-539,50.1 µM
same,GI50,SF-295,10.7 µM
same,LC50,SF-295,> 100 µM
same,TGI,SF-295,61.7 µM
same,GI50,KM12,5.25 µM
same,LC50,KM12,> 100 µM
same,TGI,KM12,> 100 µM
same,GI50,HCT-15,5.13 µM
same,LC50,HCT-15,> 100 µM
same,TGI,HCT-15,97.7 µM
same,GI50,HCT-116,3.39 µM
same,LC50 (concentration killing 50% of cells vs time zero),HCT-116,> 100 µM
same,TGI,HCT-116,21.9 µM
same,GI50,NCI-H460,4.27 µM
same,LC50,NCI-H460,> 100 µM
same,TGI,NCI-H460,> 100 µM
same,GI50,NCI-H322M,> 100 µM
same,LC50 (concentration killing 50% of cells),NCI-H322M,> 100 µM
same,TGI,NCI-H322M,> 100 µM
same,GI50,NCI-H226,> 100 µM
same,LC50,NCI-H226,> 100 µM
same,TGI,NCI-H226,> 100 µM
same,GI50,HOP-62,16.9 µM
same,TGI,HOP-62,> 100 µM
same,CC50,HOP-62; [2],> 100 µM
same,Activity,MCF7,inactive
same,GI50,T47D,3.55 µM
same,LC50 (concentration killing 50% of cells),T47D,> 100 µM
same,TGI,T47D,> 100 µM
same,GI50,DU-145,8.13 µM
same,LC50 (concentration killing 50% of starting cells),DU-145,> 100 µM
same,TGI,DU-145,> 100 µM
same,GI50,UO-31,4.47 µM
same,LC50,UO-31,> 100 µM
same,TGI,UO-31,> 100 µM
